Laboratory results reported in ChEMBL document CHEMBL3813630, “Coumarin carboxylic acids as monocarboxylate transporter 1 inhibitors: In vitro and in vivo studies as potential anticancer agents” (Bioorg Med Chem Lett, 2016).

Tests used:
[1] = target: T1, Monocarboxylate transporter 1 (Rattus norvegicus, UniProt P53987); experiment: Inhibition of MCT1 in rat brain endothelial 4 cells assessed as L-[14C]-Lactate Uptake after 15 mins by scintillation spectrometric analysis; assay type: cell-based
T1 sequence (P53987 whole entry): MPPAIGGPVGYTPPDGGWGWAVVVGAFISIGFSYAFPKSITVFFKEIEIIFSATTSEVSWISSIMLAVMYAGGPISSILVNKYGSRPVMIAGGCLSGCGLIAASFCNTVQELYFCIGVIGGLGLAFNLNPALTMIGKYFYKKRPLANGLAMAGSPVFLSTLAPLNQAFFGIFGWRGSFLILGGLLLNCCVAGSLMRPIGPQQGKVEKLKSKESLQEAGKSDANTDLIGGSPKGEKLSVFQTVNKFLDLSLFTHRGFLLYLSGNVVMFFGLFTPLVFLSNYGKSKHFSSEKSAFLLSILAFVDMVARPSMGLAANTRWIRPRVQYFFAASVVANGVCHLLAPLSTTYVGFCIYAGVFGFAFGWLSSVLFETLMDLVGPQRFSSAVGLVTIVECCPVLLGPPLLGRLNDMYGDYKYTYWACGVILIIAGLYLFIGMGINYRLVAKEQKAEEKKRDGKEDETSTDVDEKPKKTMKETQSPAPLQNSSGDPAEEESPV

[2] = Cytotoxicity against mouse GL261 cells expressing luc2 assessed as reduction in cell viability after 72 hrs by MTT assay; assay type: functional, cell-based; settings: GL261, 72 h
Summary of the method: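 GL261-luc2 cells grown in DMEM, 10% FBS, 50 μg/mL geneticin, penicillin-streptomycin; 5 × 10^3 cells/well, 24 h at 37 °C, 5% CO2, then compound in replicate for 72 h.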

[3] = test system: MDA-MB-231; experiment: Cytotoxicity against human MDA-MB-231 cells expressing luc2 assessed as reduction in cell viability after 72 hrs by MTT assay; assay type: functional, cell-based; settings: MDA-MB-231, 72 h
Summary of the method: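 MDA-MB-231 cells grown in DMEM, 10% FBS, penicillin-streptomycin; 5 × 10^3 cells/well, 24 h at 37 °C, 5% CO2, then compound in replicate for 72 h.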

[4] = test system: Mus musculus; experiment: Toxicity in CD-1 mouse assessed as visible toxic effects at 100 mg/kg, administered via oral gavage qd; assay type: organism-based; settings: in vivo
Summary of the method: (§1)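 Healthy CD-1 mice were dosed once daily, either 20 mg/kg ip or 100 mg/kg by oral gavage. Control mice received vehicle (10% DMSO in saline). Animals were monitored for mortality, body weight change and apparent side effects, compared with the vehicle group. The study was conducted by GenScript under an approved IACUC protocol.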

[5] = Permeability across basolateral side at pH 6.5 to apical side at pH 7.4 in human Caco2 cells assessed as compound recovery at 10 uM; assay type: ADME, cell-based; settings: caco-2, pH 6.5, 10 µM
[6] = Efflux ratio of permeability from basolateral to apical side over apical to basolateral side in human Caco2 cells; assay type: ADME, cell-based; settings: caco-2
[7] = test system: Mus musculus; experiment: Toxicity in CD-1 mouse assessed as mortality at 20 mg/kg, ip qd; assay type: organism-based; settings: in vivo; summary of the method: as §1
[8] = test system: MDA-MB-231; experiment: Antitumor activity against MCT4 expressing human MDA-MB-231 cells coexpressing luciferase xenografted in SCID mouse assessed as tumor growth inhibition at 20 mg/kg, ip qd measured on day 19; assay type: functional; settings: MDA-MB-231, ip, 456 h, read-out: TGI
Summary of the method: (§2)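 Female SCID mice, right flank injected with 10 × 10^6 MDA-MB-231 cells in 1:1 matrigel-PBS; randomized, n = 6; dosing started at mean tumor volume ~100 mm3; vehicle 10% DMSO in saline. Study ended day 19; tumors excised and weighed; % inhibition = [(C − T)/C] × 100 from mean tumor weights versus vehicle. Mann-Whitney test.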

[9] = test system: MDA-MB-231; experiment: Antitumor activity against MCT4 expressing human MDA-MB-231 cells coexpressing luciferase xenografted in SCID mouse assessed as tumor growth inhibition at 100 mg/kg, administered via oral gavage qd measured on day 19; assay type: functional; settings: MDA-MB-231, po, 456 h, read-out: TGI; summary of the method: as §2
[10] = test system: Mus musculus; experiment: Toxicity in CD-1 mouse assessed as mortality at 100 mg/kg, administered via oral gavage qd; assay type: organism-based; settings: in vivo; summary of the method: as §1
[11] = Permeability across apical side at pH 6.5 to basolateral side at pH 7.4 in human Caco2 cells assessed as compound recovery at 10 uM; assay type: ADME, cell-based; settings: caco-2, pH 6.5, 10 µM
[12] = test system: Mus musculus; experiment: Toxicity in CD-1 mouse assessed as visible toxic effects at 20 mg/kg, ip qd; assay type: organism-based; settings: in vivo; summary of the method: as §1
[13] = Antitumor activity against MCT1 expressing mouse GL261 cells coexpressing luc2 syngrafted in C57BL/6 mouse assessed as tumor growth inhibition at 20 mg/kg, ip qd; assay type: functional; settings: C57BL/6, GL261, ip, read-out: TGI
Summary of the method: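 GL261-luc2 cells (5 × 10^6) in 1:1 matrigel-PBS injected into right flank of C57BL/6 mice (male and female); randomized, n = 6; dosing began at tumor volume 200 mm3; vehicle 10% DMSO in saline. Caliper measurement every 2–3 days, V = ab²/2. At study end tumors excised and weighed; % inhibition = [(C − T)/C] × 100 on mean tumor weights. Mann-Whitney test.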

[14] = test system: Mus musculus; experiment: Toxicity in CD-1 mouse assessed as change in body weight at 20 mg/kg, ip qd; assay type: organism-based; settings: in vivo; summary of the method: as §1
[15] = test system: Mus musculus; experiment: Toxicity in CD-1 mouse assessed as change in body weight at 100 mg/kg, administered via oral gavage qd; assay type: organism-based; settings: in vivo; summary of the method: as §1
[16] = test system: MDA-MB-231; experiment: Antitumor activity against MCT4 expressing human MDA-MB-231 cells coexpressing luciferase xenografted in SCID mouse assessed as tumor growth inhibition at 0.5 mg/kg, ip for 5 days per week measured on day 19; assay type: functional; settings: MDA-MB-231, ip, read-out: TGI; summary of the method: as §2

SMILES	IC50 [1] [µM]	Drug recovery [5] [%]	IC50 [2] [µM]	IC50 [3] [µM]	Drug recovery [11] [%]	other results
O=C(O)c1cc2ccc(N(Cc3ccccc3)Cc3ccccc3)cc2oc1=O	0.09	55	> 250	240	34	Activity [4]: Non-toxic; Ratio [6]: 0.2; Activity [7]: Non-toxic; inhibition in vivo at 20 mg/kg [8]: 10%; inhibition in vivo at 100 mg/kg [9]: 13%; Activity [10]: Non-toxic; Activity [12]: Non-toxic; inhibition in vivo at 20 mg/kg [13]: 77%; Activity [14]: Non-toxic; Activity [15]: Non-toxic
COc1cc2c(c(OC)c1OC)-c1ccc(OC)c(=O)cc1[C@@H](NC(C)=O)CC2 [COLCHICINE]	–	–	–	–	75	–
COc1cccc2c1C(=O)c1c(O)c3c(c(O)c1C2=O)C[C@@](O)(C(=O)CO)C[C@@H]3O[C@H]1C[C@H](N)[C@H](O)[C@H](C)O1 [DOXORUBICIN]	–	–	–	–	–	inhibition in vivo at 0.5 mg/kg [16]: 50%
CC(CCc1ccccc1)NCC(O)c1ccc(O)c(C(N)=O)c1 (stereo not given) [LABETALOL]	–	72	–	–	66	–
CC(C)NCC(O)COc1cccc2ccccc12 (stereo not given) [PROPRANOLOL]	–	80	–	–	67	–
CNC(=C[N+](=O)[O-])NCCSCc1ccc(CN(C)C)o1 [RANITIDINE]	–	85	–	–	–	–
Cn1nnc2c(C(N)=O)ncn2c1=O [TEMOZOLOMIDE]	–	–	–	–	–	inhibition in vivo at 20 mg/kg [13]: 81%

Further lines, with some results ahead:

IC50 [1] [µM]	Drug recovery [5] [%]	SMILES	IC50 [2] [µM]	IC50 [3] [µM]	Drug recovery [11] [%]	other results
0.38	–	O=C(O)c1cc2ccc(N3CCCC3)cc2oc1=O	> 250	> 250	–	–
0.45	–	CCCN(CCC)c1ccc2cc(C(=O)O)c(=O)oc2c1	> 250	> 250	–	–
0.21	–	C#CCN(CC#C)c1ccc2cc(C(=O)O)c(=O)oc2c1	> 250	> 250	–	–
0.17	–	C=CCN(CC=C)c1ccc2cc(C(=O)O)c(=O)oc2c1	> 250	> 250	–	–
